# Source: PubChem
# Shown are actives, neighbours in structure and some others; about 2.7% of the full set was active somewhere.
# Hck-Nef inh: blocks Nef-activated human Hck kinase; P08631; Recombinant Hck-YEEI plus Nef, Z-Lyte FRET kinase assay; inhibition, % at 20 µM; 220,000 compounds, 0.68% hits; AID 463187;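 active means Hck-Nef kinase inhibition above about 50%, limit read from the data; inactive means inhibition below that limit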
# Tb hexokinase: blocks Trypanosoma brucei hexokinase 1 activity; recombinant TbHK1, G6PDH-coupled NADH A340; inhibition, % at 10 µM; 220,000 compounds, 0.11% hits;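 active means inhibition of 50% or more in the single-dose primary screen; inactive means inhibition below 50%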
# 14-3-3 Bad inh: disrupts binding of bovine 14-3-3 zeta to phospho-Bad peptide; 220,000 compounds, 0.71% hits; inhibition, % at 21.7 µM; P63103; AID 781; TR-FRET 14-3-3zeta/Dy647-pBad peptide displacement, 1 h;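 active means inhibition above about 70%, limit read from the data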
# Wee1 stabilizer: blocks degradation of human Wee1 kinase; 220,000 compounds, 1.2% hits; P30291; HeLa Luc-Wee1K328M stability, luciferase luminescence; 100% = proteasome inhibitor MG132 effect; reporter increase, % at 5 µM;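 active means activation above the mean of all tested compounds plus 3 SD, set per screening run, cut at about 8.8% in these data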;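 further: cells exposed to compound for 20 h before luminescence read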
# Target sequence (P30291 whole entry K328M): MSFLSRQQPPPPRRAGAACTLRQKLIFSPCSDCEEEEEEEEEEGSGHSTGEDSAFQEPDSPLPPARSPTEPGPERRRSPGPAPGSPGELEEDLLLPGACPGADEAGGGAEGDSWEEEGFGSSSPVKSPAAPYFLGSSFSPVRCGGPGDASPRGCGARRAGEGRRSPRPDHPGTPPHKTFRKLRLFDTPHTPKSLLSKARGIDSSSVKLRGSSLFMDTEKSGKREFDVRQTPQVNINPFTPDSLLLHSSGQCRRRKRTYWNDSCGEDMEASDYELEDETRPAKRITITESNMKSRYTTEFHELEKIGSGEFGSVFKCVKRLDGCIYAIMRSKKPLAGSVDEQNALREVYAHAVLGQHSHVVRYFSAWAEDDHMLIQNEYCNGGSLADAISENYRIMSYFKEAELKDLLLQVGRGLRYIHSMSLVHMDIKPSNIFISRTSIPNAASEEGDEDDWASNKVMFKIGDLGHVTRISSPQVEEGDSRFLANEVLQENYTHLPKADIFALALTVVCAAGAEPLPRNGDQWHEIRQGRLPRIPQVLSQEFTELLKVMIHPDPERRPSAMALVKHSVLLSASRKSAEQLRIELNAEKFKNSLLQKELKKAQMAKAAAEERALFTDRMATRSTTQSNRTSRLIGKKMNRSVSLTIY
# MDM2 E3 inh: blocks human Mdm2 ubiquitin ligase activity; Q00987; 210,000 compounds, 0.11% hits; cell-based MDM2 ubiquitination luciferase reporter, 2 h; 0 = plate control, 100 = twice control, blank-subtracted; signal enhancement, % at 5 µM; AID 1230;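 active means signal enhancement of 30% or more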;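 further: luminescence tracks abundance of the self-degrading MDM2-luciferase fusion protein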
#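 Test system: stable mammalian line carrying autodegrading MDM2–luciferase fusion reporter; quantity: 2000 cells in each well; times: 4 h cell settling then 2 h compound exposure, 37 °C; detection: luminescence with SteadyLite reagent, 15 min at room temperature; evaluation: percent signal gain over controls, blank-subtracted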
# Hck Nef conf: confirmation of Hck-Nef kinase inhibitors | shares compounds with Hck-Nef inh | Recombinant Hck-YEEI:Nef, Z-Lyte FRET kinase assay | calls only at 10 µM | 1,300 compounds, 28% hits;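 active means average inhibition of at least 50%, with Z-scores no higher than 3 in both the phospho-tyrosine peptide and fluorescence counterscreens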
# Hits are given with their value; i = inactive; nt = not tested or not shown; + = active, no number; [ ] = dose if it differs, or a comment.
SMILES,Hck-Nef inh,Tb hexokinase,14-3-3 Bad inh,Wee1 stabilizer,MDM2 E3 inh,Hck Nef conf
CSc1nc(N(C)CCO)c2sc3nc(-c4ccco4)c4c(c3c2n1)CCC4,88.8,i,i,i,i,i
O=[N+]([O-])c1cc(-c2nc3nc4ccccc4nc3n2CCc2ccccc2)cc([N+](=O)[O-])c1,i,i,i,i,i,nt
CC(=O)N(C(C)=O)c1ncnc2c1c(-c1ccc(Cl)cc1)nn2C(C)(C)C,73.5,i,i,i,i,i
O=C(NCC1CCCO1)C(Cc1ccccc1)N1C(=O)C2C3C=CC(C4CC34)C2C1=O (stereo not given),i,i,i,i,i,nt
O=[N+]([O-])c1cn(Cc2ccc(Cl)cc2)cn1,i,i,i,i,i,nt
COn1c(C)c(C)c2c3nonc3ccc21,i,i,95,i,i,nt
O=C(Cc1nn[nH]n1)NCc1ccccc1Cl,i,i,i,i,i,nt
Cc1c(C(=O)OCC(=O)N2CC(C)OC(C)C2)oc2ccc(Br)cc12 (stereo not given),i,i,i,i,i,nt
Cc1cc(NC(=O)c2ccc(N(C)S(=O)(=O)c3ccccc3)cc2)no1,i,i,i,i,i,nt
CC(C)n1cnc2cc(NCc3ccco3)ccc21,79,i,70,i,i,i
CC(C)NC(=O)Cn1cc(C(=O)C2CC2)c2ccccc21,i,i,i,i,i,nt
Cc1cc(C)c(S(=O)(=O)/N=C2/C=C(SCC(=O)O)C(=O)c3ccccc32)cc1C,i,i,70,i,i,nt
CC(C)(C)NC(=O)c1ccc2c(c1)CCO2,i,i,i,i,i,nt
COc1cc2c(C#N)c(N3CCCC3)nc(N)c2c(N)n1,63,i,i,i,i,+
O=C(Cn1c(O)c(/C=C2\C=Nc3ccc(Br)cc32)sc1=O)N1CCCC1,76,i,i,i,i,i
N#Cc1c2c(c(-c3ccco3)[nH]c1=O)CCCC2,i,i,i,i,i,nt
CC(=O)c1c(C)nc(C)nc1NC(=O)Cc1ccccc1,i,i,i,i,i,nt
COc1ccc2oc(C(=O)OCC(=O)/C(C#N)=C(\C)N)c(C)c2c1,i,i,i,i,i,nt
CCC(=C(c1ccc(OC)cc1)c1ccc(OC)cc1)c1cn(CC(O)CN2CCN(C)CC2)c2ccccc12 (stereo not given),111,i,96[fluorescence artefact?],i,i,i
O=C(Nc1ccc2oc(-c3cccnc3)nc2c1)c1cc2ccccc2o1,i,i,i,i,i,nt
COc1cc(/C=C/[N+](=O)[O-])ccc1OCc1cccc(C(=O)O)c1,62,i,i,i,i,i
Cn1cc([N+](=O)[O-])c(C(=O)Nc2ccn(Cc3c(F)c(F)cc(F)c3F)n2)n1,i,i,i,i,i,nt
O=C(O)C1CSC(c2coc3ccccc3c2=O)N1 (stereo not given),91,i,i,i,i,+
Nc1nn2cc(-c3ccccc3)nc2c2ccccc12,50,i,i,i,i,+
CC1(C)CC(=O)C2=C(C1)c1c(ccc3ccccc13)NC2c1cc([N+](=O)[O-])cc([N+](=O)[O-])c1O (stereo not given),51,i,i,i,i,+
SMILES,Hck-Nef inh,Tb hexokinase,14-3-3 Bad inh,Wee1 stabilizer,MDM2 E3 inh,Hck Nef conf
CC(C)n1cnc2c(Nc3cccc(F)c3)nc(NCCO)nc21,97,i,i,nt,i,+
COc1ccc(C(=O)C[n+]2cccc(C)c2C)cc1[N+](=O)[O-],i,i,i,10.7,i,nt
COc1ccc(CN(C(=O)CSc2nnc(-c3ccc(F)cc3)o2)c2ccc(F)cc2)cc1,77,i,i,i,i,i
O=C(NC(=O)c1ccccc1Cl)Nc1ccc(-c2cnco2)cc1,70,i,i,10.0,i,i
COc1ccc(Cn2c(C3CCCCC3)nc3c(c(=O)c4ccccc4n3C)c2=O)cc1,71,i,i,i,i,i
CCc1sc(/C=C(/C#N)C(N)=S)cc1[N+](=O)[O-],63,i,i,i,i,i
COc1ccccc1N1CCN(C(=O)/C=C/c2ccc(C)cc2)CC1,i,i,i,i,i,nt
NS(=O)(=O)c1ccc(N2N=C(c3ccc(Br)cc3)CC2c2ccc(F)cc2)cc1 (stereo not given),117,i,i,i,i,i
O=C(CCN1C(=O)S/C(=C\c2cccs2)C1=O)NC1=NCCS1,i,i,i,i,i,nt
Cc1[nH]c2ccccc2c1/C=N/Nc1ccccn1,65,i,i,i,i,+
O=C(O)c1ccc(-c2ccc(/C=C3\NC(=O)N(Cc4ccc(Cl)cc4)C3=O)o2)cc1Cl,53,i,i,i,i,i
CCCc1nc(SCC(=O)NNC(=O)C2CCCCC2)c2ccccc2n1,74.8,i,i,i,i,i
C/C(CC(=O)Nc1ccccn1)=N\NC(=O)c1cnccn1,i,i,i,i,i,nt
CCOc1ccccc1NC(=O)Nc1ccon1,i,i,i,i,i,nt
CC(=O)n1cc(Nc2ccc([N+](=O)[O-])cc2)c2ccccc21,108,i,i,i,i,i
NC(=S)n1[nH]c(-c2ccc([N+](=O)[O-])cc2)c(N=Nc2cccc(Cl)c2)c1=O,nt,i,88,i,i,+
Cc1cc(C)c2c(c1)/C(=N\N=c1\sc3ccccc3n1C)C(=O)N2,50.6,i,i,i,nt,i
COc1ccc(OC)c(NC(=O)Cn2cc(C#N)c3cc(Br)ccc32)c1,69,i,i,i,i,i
CC(C)(C)C(=O)/C(=C/c1ccncc1)n1cncn1,i,i,i,i,i,nt
CCCC12CN3CCN(CC(C3)/C1=N\NC(=O)c1ccccc1N)C2,i,i,i,i,nt,nt
O=c1c2ccccc2oc2nc(-c3ccco3)n(Cc3ccccc3)c(=O)c12,i,i,i,i,i,nt
Clc1ccc(CO/N=C/c2cccs2)cc1,i,i,i,i,i,nt
Oc1ccc(Nc2ccnc3cc(Cl)ccc23)cc1,64,i,i,i,i,+
O=C(NNC(=O)C(O)(c1ccccc1)c1ccccc1)C1CC1,i,i,i,i,i,nt
CC12CCC(c3c(CO)nn(-c4ccccc4)c31)C2(C)C (stereo not given),i,i,i,10,i,nt
SMILES,Hck-Nef inh,Tb hexokinase,14-3-3 Bad inh,Wee1 stabilizer,MDM2 E3 inh,Hck Nef conf
COc1cc(Cl)c(C)cc1NC(=O)COC(=O)C(NS(=O)(=O)c1ccc(Cl)cc1)C(C)O (stereo not given),i,i,i,i,i,nt
O=C1NCC(O)=C1C=Nc1ccccc1O,i,i,i,i,i,nt
O=C(COC(=O)c1cc[n+]([O-])cc1)Nc1ccc([N+](=O)[O-])cc1Cl,i,i,i,i,i,nt
CCOC(=O)N1CCN(S(=O)(=O)c2ccc3[nH]cc(C(=O)O)c(=O)c3c2)CC1,i,i,i,i,i,nt
CC(C)CCNC(=O)c1ccc(-c2ccccc2)cc1,i,i,i,i,i,nt
O=C(N=Nc1c(O)[nH]c2ccccc12)c1cc(NS(=O)(=O)c2cccs2)cc(NS(=O)(=O)c2cccs2)c1,88,i,80,i,i,+
